Here are results for 2 molecules from paper PMC3625064 (Molecular cell, 2012).

Where a chain is given by its changes, count along the chain named. Names and notes keep the numbering of the source.

Data set [1] deals with LSD2 histone demethylation in U2OS cells. In words: immunofluorescence of histone marks in U2OS cells coexpressing LSD2 and NPAC. Conditions: coexpression of NPAC and LSD2; Figure S1D and data not shown. It counts as cell-based. The method, boiled down: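 U2OS cells were transiently transfected with GFP-LSD2 alone or together with NPAC. Histone methylation marks were then detected by immunofluorescence with DAPI as DNA counterstain. Cells expressing similar levels of GFP-LSD2 were compared.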

The target in data set [2] is T1, LSD2 (Homo sapiens, UniProt Q8NB78).
T1 sequence (Q8NB78 1-822): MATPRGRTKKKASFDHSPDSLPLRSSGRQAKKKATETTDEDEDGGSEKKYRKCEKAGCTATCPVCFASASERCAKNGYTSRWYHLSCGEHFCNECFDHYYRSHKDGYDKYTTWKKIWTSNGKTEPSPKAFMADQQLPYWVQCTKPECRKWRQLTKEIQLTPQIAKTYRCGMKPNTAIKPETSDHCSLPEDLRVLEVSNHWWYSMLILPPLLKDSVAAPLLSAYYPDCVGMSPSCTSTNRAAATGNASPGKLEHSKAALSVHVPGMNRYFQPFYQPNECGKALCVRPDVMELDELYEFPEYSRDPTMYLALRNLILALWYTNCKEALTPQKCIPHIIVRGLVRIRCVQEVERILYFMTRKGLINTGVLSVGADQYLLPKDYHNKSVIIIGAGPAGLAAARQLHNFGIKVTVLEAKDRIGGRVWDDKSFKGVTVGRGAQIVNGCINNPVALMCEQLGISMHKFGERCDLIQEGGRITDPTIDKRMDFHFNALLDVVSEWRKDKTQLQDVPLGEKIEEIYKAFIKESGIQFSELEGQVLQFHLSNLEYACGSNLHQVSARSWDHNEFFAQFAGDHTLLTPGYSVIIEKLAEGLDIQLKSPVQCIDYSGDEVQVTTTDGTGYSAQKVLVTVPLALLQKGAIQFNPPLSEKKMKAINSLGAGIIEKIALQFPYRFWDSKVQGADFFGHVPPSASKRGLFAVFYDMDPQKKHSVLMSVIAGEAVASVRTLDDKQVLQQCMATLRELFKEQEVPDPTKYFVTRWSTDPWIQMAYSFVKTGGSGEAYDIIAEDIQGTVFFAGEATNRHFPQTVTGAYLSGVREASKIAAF
In words: shorter H3K4me2 peptide. In kind it is biochemical. Conditions: H3K4me2 peptide (residues 1–15) as substrate; Figures S6A and S6B. A digest of the protocol: (§1)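 Purified LSD2 (full-length or residues 51–822) was incubated with NPAC-derived peptides or proteins and an H3K4me2 peptide substrate. Products were desalted on C18 tips and analysed by MALDI-TOF MS at constant laser intensity for me1/me2 masses.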

The next data set relates to nucleosomal H3K4me2. In words: nucleosome demethylation assay, demethylase activity toward nucleosomal H3K4me2. In kind it is biochemical. Conditions: recombinant NPAC, or NPAC complex purified from HeLa cells via TAP; immunoblot. A digest of the protocol:
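Nucleosomes purified from HeLa cells were incubated with tandem-affinity-purified NPAC or LSD2 complexes from HeLa cells, with or without added recombinant NPAC. H3K4 demethylation was assessed by SDS-PAGE and immunoblot with methylation-specific histone H3 antibodies.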

A further data set has as its system LSD1. In words: nucleosome demethylation by LSD1, stimulation by NPAC. Conditions: nucleosomes; Figure S1B. It counts as biochemical, human.
Data set [3] addresses T1, LSD2. Description: nucleosome demethylation assay, stimulation. It counts as biochemical. Particulars: nucleosome demethylation; more NPAC and LSD2 proteins used; Figure S6E.
The target in data set [4] is T1, LSD2. In words: longer H3K4me2 peptide. In kind it is biochemical. Particulars: H3K4me2 peptide (1–44) as substrate; Figure S6C. The method, boiled down:
as §1

B1: NPAC: NPAC/GLYR1 (UniProtKB/Swiss-Prot ID: Q49A26), contains PWWP domain, AT-hook motif, and dehydrogenase domain (protein, UniProt Q49A26 1-553, looked up)
Cytokine-like nuclear factor …: MAAVSLRLGDLVWGKLGRYPPWPGKIVNPPKDLKKPRGKKCFFVKFFGTEDHAWIKVEQLKPYHAHKEEMIKINKGKRFQQAVDAVEEFLRRAKGKDQTSSHNSSDDKNRRNSSEERSRPNSGDEKRKLSLSEGKVKKNMGEGKKRVSSGSSERGSKSPLKRAQEQSPRKRGRPPKDEKDLTIPESSTVKGMMAGPMAAFKWQPTASEPVKDADPHFHHFLLSQTEKPAVCYQAITKKLKICEEETGSTSIQAADSTAVNGSITPTDKKIGFLGLGLMGSGIVSNLLKMGHTVTVWNRTAEKCDLFIQEGARLGRTPAEVVSTCDITFACVSDPKAAKDLVLGPSGVLQGIRPGKCYVDMSTVDADTVTELAQVIVSRGGRFLEAPVSGNQQLSNDGMLVILAAGDRGLYEDCSSCFQAMGKTSFFLGEVGNAAKMMLIVNMVQGSFMATIAEGLTLAQVTGQSQQTLLDILNQGQLASIFLDQKCQNILQGNFKPDFYLKYIQKDLRLAIALGDAVNHPTPMAAAANEVYKRAKALDQSDNDMSAVYRAYIH
modifications: His tag
B1: the “change of H3K9me2 and other histone marks” value in data set [1] is “no detectable changes”. The “cofactor activity with shorter H3K4me2 peptide (residues 1–15)” value with LSD2 [2] is reported as “did not detect NPAC cofactor activity”. Moreover, the “histone demethylase activity toward nucleosomes” value with nucleosomal H3K4me2 is “possesses no demethylase activity”. Also, the “stimulatory effect on nucleosome demethylation by LSD1” value in the data set on LSD1 was “no stimulatory effect”.

B2: NPAC F217A protein: full-length F217A NPAC protein (protein, UniProt Q49A26 1-553, looked up, variant F217A)
chain: B1 Cytokine-like nuclear factor … with F217A
modifications: full-length
As to B2, the “cofactor activity of full-length NPAC protein, more NPAC and LSD2 proteins” value with LSD2 [3] is “residual stimulatory activity”. Further, the “stimulation of LSD2 demethylation of the longer H3K4me2 peptide (1–44)” value with LSD2 [4] is on record as “very weak or undetectable”.
